According to ChEMBL document CHEMBL4725492, “Dioxane-Linked Amide Derivatives as Novel Bacterial Topoisomerase Inhibitors against Gram-Positive Staphylococcus aureus” (ACS Med Chem Lett, 2020):
≈ marks a conversion by molar mass, not a printed value. Calls of active or inactive are those of the source. The calls are words filed in the database; no cut-off is given here.

Experiments:
DNA gyrase = DNA gyrase (Staphylococcus aureus, UniProt P0A0K8+P20831); assay: Inhibition of Staphylococcus aureus DNA gyrase using relaxed pBR322 as substrate by gel electrophoresis; assay type: protein-complex assay
Staphylococcus aureus [1] = assay: Antibacterial activity against Staphylococcus aureus D83N by CLSI based agar dilution method; assay type: functional
K562 = assay: Growth inhibition of human K562 cells incubated for 48 hrs by sulforhodamine B assay; assay type: functional
Staphylococcus aureus [2] = assay: Antibacterial activity against Staphylococcus aureus ATCC 29213 by CLSI based agar dilution method; assay type: functional
Staphylococcus aureus [3] = assay: Antibacterial activity against Staphylococcus aureus USA300 by CLSI based agar dilution method; assay type: functional
Staphylococcus aureus [4] = assay: Antibacterial activity against Staphylococcus aureus 3527 by CLSI based agar dilution method; assay type: functional
Topoisomerase IV [5] = biological target: Topoisomerase IV (Staphylococcus aureus, UniProt P0C1S7+P0C1U9); assay: (§1) Inhibition of Staphylococcus aureus topoisomerase-4 assessed as reduction in decatenation of kinetoplast DNA agarose gel electrophoresis method; assay type: protein-complex assay
[6] = biological target: T1, DNA gyrase (Staphylococcus aureus) (UniProt P0A0K8+P20831); assay: Inhibition of Staphylococcus aureus DNA gyrase assessed as single-strand break at 20 uM using relaxed pBR322 as substrate by ethidium bromide-based gel electrophoresis; assay type: protein-complex assay
Summary of the method: (§2)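 S. aureus gyrase-mediated DNA cleavage: compound was incubated with enzyme and DNA, and products were resolved on an ethidium-stained gel into negatively supercoiled, nicked (single-strand break) and linear (double-strand break) forms. Lane fluorescence was corrected for differential band emission. Percent of each form was calculated, and enzyme-only cleavage was subtracted. Concentrations spanned 0.1 nM–200 μM, with a 20 μM single-point screen. Results are mean ± SD or range.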

[7] = biological target: T1, DNA gyrase (Staphylococcus aureus); assay: Inhibition of Staphylococcus aureus DNA gyrase assessed as double-strand break at 20 uM using relaxed pBR322 as substrate by ethidium bromide-based gel electrophoresis; assay type: protein-complex assay; summary of the method: as §2
[8] = Growth inhibition of human K/VP.5 cells incubated for 48 hrs by sulforhodamine B assay; assay type: functional
[9] = biological target: Voltage-gated inwardly rectifying potassium channel KCNH2 (Homo sapiens, UniProt Q12809); assay: Inhibition of human ERG; conditions: human
[10] = biological target: DNA topoisomerase 2-alpha (Homo sapiens, UniProt P11388); assay: Inhibition of human topoisomerase 2alpha
Summary of the method: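 Human topoisomerase IIα decatenation activity was tested at a single concentration of 100 μM and reported as percent inhibition.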

Topoisomerase IV [11] = biological target: Topoisomerase IV (Staphylococcus aureus, UniProt P0C1U9+P0C1S7); assay: as §1; assay type: protein-complex assay
[12] = biological target: T1, DNA gyrase (Staphylococcus aureus); assay: Inhibition of Staphylococcus aureus DNA gyrase assessed as double-strand break at 100 uM using relaxed pBR322 as substrate by ethidium bromide-based gel electrophoresis; assay type: protein-complex assay
Summary of the method: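 Gyrase-mediated DNA cleavage reactions with test agent across 0.1–100 μM. Products were resolved on ethidium-stained gels into negatively supercoiled, nicked and linear forms. DSBs were taken as percent of total lane fluorescence in the linear band, correcting for the different emission of supercoiled versus linear and nicked DNA. Cleavage in enzyme-only controls was subtracted.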

COc1ccc2nccc(CC[C@H]3OC[C@H](NC(=O)c4ccc(C(F)(F)F)cc4)CO3)c2c1
IC50 (DNA gyrase): 1100 nM
MIC (Staphylococcus aureus [1]): > 64 µg/mL
INH (K562): 6.8 µM
MIC (Staphylococcus aureus [2]): 0.25 µg/mL (≈ 0.543 µM)
MIC (Staphylococcus aureus [3]): ≤ 0.5 µg/mL
MIC (Staphylococcus aureus [4]): ≤ 0.5 µg/mL
IC50 (Topoisomerase IV [5]): > 200000 nM
inhibition [6]: Active
inhibition [7]: inactive
INH [8]: 8.9 µM
INH [9]: > 30 µM
inhibition (INH) [10]: Not Active

COc1ccc2nccc(CC[C@H]3OC[C@H](NC(=O)C4Cc5ccccc5CO4)CO3)c2c1 (stereo partly drawn)
MIC (Staphylococcus aureus [1]): > 64 µg/mL
MIC (Staphylococcus aureus [2]): > 64 µg/mL
MIC (Staphylococcus aureus [3]): > 64 µg/mL
MIC (Staphylococcus aureus [4]): > 64 µg/mL

COc1ccc2nccc(CC[C@H]3OC[C@H](NC(=O)c4ccc(OC(F)(F)F)cc4)CO3)c2c1
IC50 (DNA gyrase): 1400 nM
MIC (Staphylococcus aureus [1]): > 32 µg/mL
INH (K562): 11 µM
MIC (Staphylococcus aureus [2]): 0.5 µg/mL (≈ 1.05 µM)
MIC (Staphylococcus aureus [3]): 1 µg/mL (≈ 2.1 µM)
MIC (Staphylococcus aureus [4]): 2 µg/mL (≈ 4.2 µM)
IC50 (Topoisomerase IV [11]): Not Active
inhibition [6]: Active
inhibition [7]: inactive
INH [8]: 9 µM
INH [9]: > 10 µM
inhibition (INH) [10]: Not Active

COc1ccc2nccc(CC[C@H]3OC[C@H](NC(=O)c4ccc5c(c4)NC(=O)CO5)CO3)c2c1
IC50 (DNA gyrase): 60 nM
MIC (Staphylococcus aureus [1]): > 64 µg/mL
INH (K562): >200 µM
MIC (Staphylococcus aureus [2]): 0.25 µg/mL (≈ 0.539 µM)
MIC (Staphylococcus aureus [3]): 0.25 µg/mL (≈ 0.539 µM)
MIC (Staphylococcus aureus [4]): 0.5 µg/mL (≈ 1.08 µM)
IC50 (Topoisomerase IV [5]): 890 nM
INH [8]: >200 µM

COc1ccc2nccc(CC[C@H]3OC[C@H](NC(=O)C4CCCCC4)CO3)c2c1
MIC (Staphylococcus aureus [1]): 32 µg/mL (≈ 80.3 µM)
MIC (Staphylococcus aureus [2]): 8 µg/mL (≈ 20.1 µM)
MIC (Staphylococcus aureus [3]): 8 µg/mL (≈ 20.1 µM)
MIC (Staphylococcus aureus [4]): 8 µg/mL (≈ 20.1 µM)

COc1ccc2nccc(CC[C@H]3OC[C@H](NC(=O)[C@H]4CC[C@H](C)CC4)CO3)c2c1
MIC (Staphylococcus aureus [1]): > 32 µg/mL
MIC (Staphylococcus aureus [2]): 4 µg/mL (≈ 9.7 µM)
MIC (Staphylococcus aureus [3]): 8 µg/mL (≈ 19.4 µM)
MIC (Staphylococcus aureus [4]): 8 µg/mL (≈ 19.4 µM)

COc1ccc2nccc(CC[C@H]3OC[C@H](NC(=O)c4ccc5c(n4)NC(=O)CS5)CO3)c2c1
IC50 (DNA gyrase): 170 nM
MIC (Staphylococcus aureus [1]): > 64 µg/mL
INH (K562): >200 µM
MIC (Staphylococcus aureus [2]): 0.06 µg/mL (≈ 0.125 µM)
MIC (Staphylococcus aureus [3]): 0.03 µg/mL (≈ 0.0624 µM)
MIC (Staphylococcus aureus [4]): 0.03 µg/mL (≈ 0.0624 µM)
IC50 (Topoisomerase IV [5]): 300 nM
INH [8]: >200 µM
INH [9]: > 3 µM

COc1ccc2nccc(CC[C@H]3OC[C@H](NC(=O)C4COc5ccccc5O4)CO3)c2c1 (stereo partly drawn)
MIC (Staphylococcus aureus [1]): > 64 µg/mL
MIC (Staphylococcus aureus [2]): > 64 µg/mL
MIC (Staphylococcus aureus [3]): > 64 µg/mL
MIC (Staphylococcus aureus [4]): > 64 µg/mL

COc1ccc2nccc(CC[C@H]3OC[C@H](NC(=O)c4ccc(Cl)cc4)CO3)c2c1
IC50 (DNA gyrase): 610 nM
MIC (Staphylococcus aureus [1]): > 32 µg/mL
INH (K562): 10 µM
MIC (Staphylococcus aureus [2]): 1 µg/mL (≈ 2.34 µM)
MIC (Staphylococcus aureus [3]): 1 µg/mL (≈ 2.34 µM)
MIC (Staphylococcus aureus [4]): 2 µg/mL (≈ 4.68 µM)
IC50 (Topoisomerase IV [11]): Not Active
inhibition [6]: Active
inhibition [7]: inactive
INH [8]: 11 µM
INH [9]: 11 µM
inhibition (INH) [10]: Not Active

COc1ccc2nccc(CC[C@H]3OC[C@H](NC(=O)c4cccnc4)CO3)c2c1
MIC (Staphylococcus aureus [1]): 128 µg/mL (≈ 325 µM)
MIC (Staphylococcus aureus [2]): 256 µg/mL (≈ 651 µM)
MIC (Staphylococcus aureus [3]): 128 µg/mL (≈ 325 µM)
MIC (Staphylococcus aureus [4]): 128 µg/mL (≈ 325 µM)

COc1ccc2nccc(CC[C@H]3OC[C@H](NC(=O)c4ccccn4)CO3)c2c1
MIC (Staphylococcus aureus [1]): > 256 µg/mL
MIC (Staphylococcus aureus [2]): > 256 µg/mL
MIC (Staphylococcus aureus [3]): > 256 µg/mL
MIC (Staphylococcus aureus [4]): > 256 µg/mL

O=C(O)c1cn(C2CC2)c2cc(N3CCNCC3)c(F)cc2c1=O
inhibition [12]: Active

COc1ccc2nccc(CC[C@H]3OC[C@H](NC(=O)c4ccc(C#N)cc4)CO3)c2c1
MIC (Staphylococcus aureus [2]): > 8 µg/mL
MIC (Staphylococcus aureus [3]): > 8 µg/mL

COc1ccc2nccc(CC[C@H]3OC[C@H](NC(=O)c4cccc(Cl)c4)CO3)c2c1
IC50 (DNA gyrase): 320 nM
MIC (Staphylococcus aureus [1]): > 32 µg/mL
INH (K562): <200 µM
MIC (Staphylococcus aureus [2]): 2 µg/mL (≈ 4.68 µM)
MIC (Staphylococcus aureus [3]): 1 µg/mL (≈ 2.34 µM)
MIC (Staphylococcus aureus [4]): 1 µg/mL (≈ 2.34 µM)
IC50 (Topoisomerase IV [11]): Not Active
inhibition [6]: Active
inhibition [7]: inactive
INH [8]: 50 µM
INH [9]: > 3 µM

COc1ccc2nccc(CC[C@H]3OC[C@H](NC(=O)CC4CCCCC4)CO3)c2c1
MIC (Staphylococcus aureus [1]): > 64 µg/mL
MIC (Staphylococcus aureus [2]): > 64 µg/mL
MIC (Staphylococcus aureus [3]): > 64 µg/mL
MIC (Staphylococcus aureus [4]): > 64 µg/mL

COc1ccc2nccc(CC[C@H]3OC[C@H](NC(=O)c4ccc5c(n4)NC(=O)CO5)CO3)c2c1
IC50 (DNA gyrase): 40 nM
MIC (Staphylococcus aureus [1]): > 64 µg/mL
INH (K562): >200 µM
MIC (Staphylococcus aureus [2]): 0.125 µg/mL (≈ 0.269 µM)
MIC (Staphylococcus aureus [3]): 0.125 µg/mL (≈ 0.269 µM)
MIC (Staphylococcus aureus [4]): 0.125 µg/mL (≈ 0.269 µM)
IC50 (Topoisomerase IV [5]): 190 nM
INH [8]: >200 µM
INH [9]: > 12 µM

COc1ccc2nccc(CC[C@H]3OC[C@H](NC(=O)c4ccccc4Cl)CO3)c2c1
MIC (Staphylococcus aureus [1]): > 256 µg/mL
MIC (Staphylococcus aureus [2]): 256 µg/mL (≈ 600 µM)
MIC (Staphylococcus aureus [3]): > 256 µg/mL
MIC (Staphylococcus aureus [4]): > 256 µg/mL
